Tests used:
[1] = tested on: liver hepatocytes (luciferase expression); test: HD-stimulated / direct HD luciferase gene expression in liver; format: in vivo, mice; conditions: for fold increase of expression on substitution for the PEG-peptide five Lys shorter: 80 nmol PEG-peptide, 1 μg pGL3, HD-stimulation at 1 hour
In short: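 Triplicate mice received 1 μg pGL3 polyplex with 10, 40 or 80 nmol PEG-peptide in 100 μL HBM by tail vein. After 1 h circulation, 1.8 mL saline (per 20 g mouse) was given hydrodynamically over 5 s by tail vein. Liver bioluminescence was imaged 24 h later and analysed as log10 values. Controls: naked pGL3 with HD at 5 min, and direct HD of pGL3.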

[2] = tested on: serum DNAse; conditions: cited from earlier work
[3] = tested on: scavenger receptors (liver uptake of 125I-pGL3 polyplexes); test: Inhibition of liver uptake of 125I-pGL3 polyplexes by excess PEG-peptide; format: in vivo; conditions: mice, PEG 5 kDa peptides dosed in excess (not shown)
[4] = tested on: liver; set-up: species or system mice; conditions: mouse, in vivo

PEG30kDa-Cys-Trp-Lys20
fold increase of expression on substitution for the PEG-peptide five Lys shorter [1]: 5 fold

PEG5kDa-Cys-Trp-Lys18
resistance of polyplexes to metabolism by serum DNAse in vitro [2]: resisted metabolism by serum DNAse in vitro

PEG5kDa-Cys-Trp-Lys15
inhibition of polyplex uptake into the liver when dosed in excess [3]: failed to inhibit polyplex uptake into the liver

PEG30kDa-Cys-Trp-Lys25
maximal percent of polyplex dose taken up by liver [4]: ~30% | percent of polyplex dose taken up by liver [4]: approximately 16% | fold increase of expression on substitution for the PEG-peptide five Lys shorter [1]: 5 fold | fold increase of expression (over 10 nmol dose) ([1]; 1 μg pGL3 polyplex with 40 nmol PEG-peptide, HD-stimulation at 1 hour): 100 fold | further fold improvement of expression (over 40 nmol dose) ([1]; 1 μg pGL3 polyplex with 80 nmol PEG-peptide, HD-stimulation at 1 hour): 15 fold
